Assay results published in publication PMC5598529 (Toxicology Reports, 2014).
“Also recorded” adds a separate entry of the source.

Legend:
Assay type in all cases: cell-based, human
[1] = test system: Caco-2 cells; assay: MTT cell viability assay; conditions: for concentration at which impact on viability appeared: appeared later (J7); for Cell viability (J10), concentration given for the effect: day 10, p < 0.05; for concentration at which toxicity was observed: 3 days-period of exposure
Summary of the method: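 Caco-2 (passage 25–39) were seeded at 5 × 10^4/well. After 20 h they received 0.1–100 μM test compound, alone or as an equimolar mixture, in 4% FBS medium, renewed every 48 h, for 3, 7 and 10 days. MTT (0.5 mg/ml in RPMI) was added for 4 h at 37 °C and stopped with SDS/NaOH. Absorbance was read at 570/690 nm as % of DMSO control; EC50 was taken from the dose–response curve. Three experiments, each in quadruplicate.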

[2] = test system: Caco-2 cells; assay: Intracellular ROS; conditions: 6 h exposure, p < 0.05; for H2O2 production, direction of effect: 25 or 100 μM, vs control
Summary of the method: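 Cells were plated at 5 × 10^4/well and grown 48 h in 10% FBS medium, then washed with PBS. They were exposed for 6 h at 37 °C to 25 or 100 μM test compound in HBSS containing 5 μM H2-DCFDA; controls had 0.025% DMSO. After PBS washes, fluorescence was read at ex 485/em 530 nm.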

[3] = test system: Alkaline phosphatase activity in Caco-2 cells; assay: Alkaline phosphatase assay for cell differentiation; conditions: for ALP activity (J10), direction of effect: 1-25 μM, 10 days, vs control, p < 0.01; for ALP activity (J10), concentration given for the effect: day 10, p < 0.01
Summary of the method: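 Caco-2 seeded at 1.125 × 10^5 cells/well and treated next day with 1, 5, 10 or 25 μM of test compound, or 0.1% DMSO vehicle, for 10 days in 4% FBS medium, renewed every 48 h. Cells were scraped into cold 50 mM Tris pH 7.5 and needle-homogenised. Lysate ALP hydrolysed pNPP over 30 min at pH 10.4, 37 °C; p-nitrophenol read at 405 nm, per mg protein, as % of control.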

[4] = test system: Caco-2 cell monolayer; assay: Phenol red diffusion; conditions: 1-25 μM, day 10, vs control
Summary of the method: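 Monolayers were grown on collagen-coated Transwells (2.5 × 10^5 cells/well) for 4 days. Then 1, 5, 10 or 25 μM test compound or 0.1% DMSO was added to both compartments in 4% FBS medium, renewed every 2 days. At day 10, phenol red medium was placed apically and phenol red-free medium basolaterally. Apical-to-basolateral diffusion over 4 h was read at 560 nm and expressed as percent diffusion.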

[5] = test system: catalase (CAT) activity in Caco-2 cells; assay: Antioxidant enzyme assay: catalase; conditions: 10 days, 1, 5, 10 and 25 μM, vs control
Summary of the method: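 Cells at 1.5 × 10^5/well were exposed next day to 1–25 μM test compound or vehicle, renewed every 48 h. At day 10 they were sonicated in 50 mM phosphate pH 7 with 1 mM EDTA. Catalase was measured in the 105,000 × g (1 h, 4 °C) supernatant as H2O2 decomposition followed at 240 nm for 30 s. Specific activity is given as % of control.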

[6] = test system: Caco-2 cell monolayer; assay: Transepithelial electrical resistance; conditions: for TEER (J10), direction of effect: 1-25 μM, 10 days, vs control; for TEER (J10), concentration given for the effect: day 10
Summary of the method: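 Caco-2 were grown on collagen-coated Transwells (2.5 × 10^5 cells/well) for 4 days. They were then exposed apically and basolaterally to 1, 5, 10 or 25 μM test compound or 0.1% DMSO, renewed every 2 days. Resistance was measured at days 0, 3, 7 and 10 and expressed in Ω cm2. Mean ± SEM of 3 independent experiments, each in triplicate.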

[7] = test system: phospho-Akt (Ser473) in Caco-2 cells; assay: Western blot analysis of Akt; conditions: 25 μM, compared to control
Summary of the method: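 Cells at 1.5 × 10^5/well were exposed 20 h after seeding to 25 μM of each test compound or the mixture for 10 days. Lysis was in RIPA with protease and phosphatase inhibitors. 25 μg protein was resolved by SDS-PAGE and blotted to nitrocellulose. Blots were probed overnight at 4 °C with anti-phospho-Akt Ser473 (1/2000) and anti-Akt1/2/3 (1/1000), then detected with 800 nm infrared-dye secondaries and quantified by relative fluorescence. Three independent experiments.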

[8] = test system: Caco-2 cells; assay: Lipid peroxidation measurement; conditions: 48 h exposure; for Lipid peroxidation, concentration given for the effect: p < 0.01; for TBARS level with respect to control: 25 μM
Summary of the method: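 Cells were seeded at 1.25 × 10^5/well and exposed for 48 h to 25 or 100 μM test compound. Culture medium was mixed with HCl and TBA buffer, heated 10 min at 95 °C, ice-cooled and extracted with n-butanol. Absorbance was read at 532 nm. MDA equivalents were calculated from a TMOP calibration curve.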

[9] = test system: Caco-2 cells; assay: Detection of apoptosis and necrosis by Hoechst 33342 and PI staining; conditions: 25 μM, 48 h; for Percent of necrosis in treated vs control cells: ratio of percentage of necrotic cells in treated versus untreated cells
Summary of the method: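 Cells were seeded at 1.25 × 10^5/well. After 20 h they received 25 μM test compound, alone or as an equimolar mixture, for 48 h. They were stained with Hoechst 33342 (5 μg/ml) plus PI (1 μg/ml) for 30 min at 37 °C in the dark, then washed. Normal, apoptotic and necrotic cells were counted in four random fields per well. Three independent experiments, each in triplicate.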

[10] = test system: superoxide dismutase (SOD) activity in Caco-2 cells; assay: Antioxidant enzyme assay: superoxide dismutase; conditions: 10 days, 1, 5, 10 and 25 μM, vs control
Summary of the method: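 Supernatant at 105,000 × g from sonicated Caco-2 was used, after 10 days' exposure to 1–25 μM test compound or vehicle. Superoxide came from xanthine–xanthine oxidase, and inhibition of NBT reduction was followed kinetically at 560 nm for 5 min over several protein amounts. One unit inhibits formazan formation by 50%. Specific activity is given as % of control.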

[11] = test system: Caco-2 cells; assay: Observation of morphologic changes; conditions: 25 μM, 72 h, phase contrast microscopy
Summary of the method: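 Cells were seeded at 1.125 × 10^5/well and grown 20 h. They were then exposed to 25 μM test compound for 72 h and morphology was examined by phase-contrast microscopy.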

[12] = test system: glutathione peroxidase (GPx) activity in Caco-2 cells; assay: Antioxidant enzyme assay: glutathione peroxidase; conditions: 10 days, 1, 5, 10 and 25 μM, vs control
Summary of the method: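 GPx activity was measured in Caco-2 exposed to 1–25 μM test compound or vehicle for 10 days. Cells were sonicated in 50 mM phosphate pH 7 with 1 mM EDTA and the 105,000 × g supernatant was used. The assay was coupled to glutathione reductase with H2O2 and NADPH, and NADPH loss was followed at 340 nm. Specific activity is given as % of control.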

SMILES	concentration at which impact on viability appeared [1] [µM]	Cell viability (J10), concentration given for the effect [1] [µM]	H2O2 production, concentration given for the effect [2] [µM]	ALP activity (J10), direction of effect [3]	ALP activity (J10), concentration given for the effect [3] [µM]	Apparent permeability (J10) (phenol red diffusion), direction of effect [4]	CAT activity [5]	TEER (J10), direction of effect [6]	TEER (J10), concentration given for the effect [6] [µM]	level of phospho-Akt (Ser473) [7]	Lipid peroxidation, concentration given for the effect [8] [µM]	H2O2 production, direction of effect [2]	Percent of necrosis in treated vs control cells [9]	SOD activity [10]	concentration at which toxicity was observed [1] [µM]	morphological changes / cell density [11]	GPx activity [12]	TBARS level with respect to control [8] [%]	also measured
CC1(C)[C@H](C(=O)O[C@H](C#N)c2cccc(Oc3ccccc3)c2)[C@@H]1/C=C(\Cl)C(F)(F)F (racemic) [LCT, lambda-cyhalothrin]	1	1	100	increased its activity	1	decrease of membrane permeability	increase	significant increase	25	greatest impact	100	–	–	–	–	–	–	–	–
CC1(C)[C@H](C(=O)O[C@H](C#N)c2cccc(Oc3ccccc3)c2)[C@@H]1C=C(Br)Br [DTM, deltamethrin]	8	8	25	increased its activity	1	decrease of membrane permeability	increase	significant increase	10	–	100	strongest effect	2.7	–	–	–	–	–	–
COP(=S)(OC)Oc1ccc([N+](=O)[O-])c(C)c1 [FNT, fenitrothion]	–	5	25	decreased ALP activity	5	increase of the apparent permeability	–	net decrease	10	–	25	strongest effect	4.4	increase	1	reduction of cell density	increase	167.66	–
N#Cc1nn(-c2c(Cl)cc(C(F)(F)F)cc2Cl)c(N)c1[S+]([O-])C(F)(F)F (stereo not shown) [FPN, fipronil]	5	5	100	decreased ALP activity	10	–	–	failed to produce a clear and noticeable change	–	reduced level; also recorded: greatest impact	25	strongest effect	3.2	–	–	reduction of cell density	increase	192.45	EC50 ([1]; Caco-2 cells, 10 days exposure, 0.1-100 μM, mean ± SEM): 18.1 ± 0.5 µM; apoptotic cells ([9]; vs control): huge increased; percentage of necrotic cells ([9]; vs control): increased to a lesser extent
O=C(NC(=O)c1c(F)cccc1F)Nc1cc(Cl)c(F)c(Cl)c1F [TBZ, teflubenzuron]	–	5	100	increased its activity	5	increase of the apparent permeability	no change	net decrease	5	–	25	–	3.8	no change	5	–	no change	–	–
